Publication PMC3684024 (Science translational medicine, 2013)

Key:
[1] = ref [12]; cited from earlier work
EAE = settings: cited from earlier work
[2] = system: animal models of stroke, cardiac and retinal ischemia-reperfusion injury; settings: cited from earlier work
[3] = biological target: bovine insulin (beta chain) aggregation (Bos taurus, UniProt P01317); assay: Chaperone assay: inhibition of DTT induced insulin aggregation; type: biochemical
Outline: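 Bovine insulin (150 µg) in 100 mM NaCl, 20 mM Tris pH 7.4, with or without varying peptide or protein concentrations, at 37°C; some runs at pH 5. Reduction is started at time zero with DTT (100 mM stock). Aggregation is followed as absorbance at 360 nm over 20 min. In time-of-addition runs, small heat shock protein or fibrils are added 3, 10 or 16 min after DTT, with a buffer-only addition as dilution control.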

plasma proteins = settings: ref [13], cited from earlier work
insulin fibril formation = assay: Inhibition of insulin amyloid fibril formation; type: biochemical, bovine; settings: ThT fluorescence ex 440 nm, em 485 nm (fig. S2)
Outline: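 Fibril formation is tracked in the DTT-reduced insulin chaperone reaction: bovine insulin in NaCl/Tris pH 7.4 at 37°C, with or without test peptide fibrils. Thioflavin T is added from a 10 µM solution and fluorescence is read at 485 nm with excitation at 440 nm on a microplate reader.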

bovine insulin (beta chain) aggregation, sequence (P01317 25-54 limits assumed): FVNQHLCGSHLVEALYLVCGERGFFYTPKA

## 73–92 of HspB5: linear peptide region within HspB5, residues 73–92 (DRFSVNLDVKHFSPEELKVK; UniProt P02511 73-92, looked up, fragment)
[1]
  chaperone activity: exhibited chaperone activity
EAE; ref [12]
  reduction of paralysis and histological neuroinflammation in EAE: therapeutic, reducing paralysis and histological neuroinflammation in EAE

## Aβ 1–40: peptide from amyloid β A4
EAE; ameliorating paralysis and reducing brain inflammation, ref [6]
  anti-inflammatory effect in EAE: effective anti-inflammatory agents

## HspB5: amyloid forming small heat shock protein
[2]; ref [3]
  therapeutic effect in stroke model: therapeutic
[2]; ref [4], [5]
  therapeutic effect in cardiac and retinal ischemia-reperfusion injury: therapeutic
[3]; 150 µg HspB5 given at time 0
  inhibition of insulin aggregation when given at time 0: fully inhibitory dose when given at time 0
[3]; 150 µg HspB5 or Tau fibrils added three minutes after dithiothreitol (fig. S3)
  effect on light scattering when added 3 min after DTT: rapid increase in light scattering
[3]; added 10 and 16 minutes after initiation
  effect on light scattering when added at 10 and 16 minutes: increase in light scattering, albeit less of an increase at longer than earlier time points
[3]; added after initiation of fibril formation (figs. S3, S4)
  effect on insulin fibrillization after initiation: can increase the light scattering after initiation of fibril formation
Plasma proteins; enriched and temperature dependent binding
  number of ligands precipitated from plasma: approximately 70
Plasma proteins
  ligands that are acute phase, complement or coagulation proteins: Greater than 50%
Insulin fibril formation
  inhibition of insulin fibril formation: effective inhibitors of insulin fibril formation
EAE; ref [2]
  therapeutic effect in animal models of multiple sclerosis: therapeutic
